The text below walks through data of ChEMBL document CHEMBL1126275, “Conformationally restrained, chiral (phenylisopropyl)amino-substituted pyrazolo[3,4-d]pyrimidines and purines with selectivity for adenosine A1 and A2 receptors” (J Med Chem, 1992).

Assay [1] addresses T1, Adenosine receptor A1 (Rattus norvegicus, UniProt P25099).
T1 sequence (P25099 whole entry): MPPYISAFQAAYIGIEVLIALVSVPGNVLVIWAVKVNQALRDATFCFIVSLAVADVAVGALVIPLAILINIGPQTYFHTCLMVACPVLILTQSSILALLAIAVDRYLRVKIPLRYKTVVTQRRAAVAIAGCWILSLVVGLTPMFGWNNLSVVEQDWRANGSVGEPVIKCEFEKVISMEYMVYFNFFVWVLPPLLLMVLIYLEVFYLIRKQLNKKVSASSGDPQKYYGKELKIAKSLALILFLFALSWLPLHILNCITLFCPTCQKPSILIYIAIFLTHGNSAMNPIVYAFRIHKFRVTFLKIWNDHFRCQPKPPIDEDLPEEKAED
Briefly: Inhibition of [3H]CHA binding to Adenosine A1 receptor in whole rat brain membranes. It counts as cell membranes. Summed up: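 Whole rat brain membranes; [³H]CHA binding measured at 25 °C. Compounds from millimolar DMSO stocks diluted in water. Ki given as geometric mean ± standard error of a single determination run in triplicate.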

The target in assay [2] is Adenosine A2 receptor (Rattus norvegicus, UniProt P29276+P30543). Briefly: Inhibition of [3H]NECA binding to Adenosine A2 receptor in rat brain striatum. It counts as tissue-based. In outline:
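[³H]NECA binding in rat brain striatum at 25 °C. Compounds from millimolar DMSO stocks diluted in water. Ki given as geometric mean ± standard error of a single determination in triplicate.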

In assay [3] the target is Adenosine receptors; A1 & A2 (Rattus norvegicus) (UniProt P29276+P25099+P30543). Briefly: Selectivity ratio against Adenosine A1 and A2 Receptors, ratio of Ki. It counts as protein assay. In outline: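 Ratio of A2 Ki ([³H]NECA, rat striatum, 25 °C) to A1 Ki ([³H]CHA, whole rat brain membranes, 25 °C). Each Ki is a geometric mean from a single triplicate determination.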

Assay [4] has as its target T1, Adenosine receptor A1. Nature of the assay: Inhibition of [3H]CHA binding to Adenosine A1 receptor in rat cerebral cortical membranes. It counts as cell membranes, Membrane. In outline: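 Rat cerebral cortical membranes; displacement of [³H]CHA binding. Test compounds held as millimolar DMSO stocks, warmed to room temperature and diluted in water. Values from a single competition experiment, each concentration in triplicate.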

As a reminder, the Ki is the equilibrium dissociation constant of an inhibitor or competing ligand from its target. Lower therefore signals a stronger hold on the target. For orientation: IC50 means the concentration that gives 50% inhibition.

On to `CCCOC1=Nc2c(cnn2-c2ccccc2)C2=N[C@@H](C)[C@H](c3ccccc3)N12`, for which the inhibitory constant (Ki) in assay [1] is 33 µM; in assay [2], 45 µM. Further, in assay [3], the Selectivity ratio amounted to 1.4.
On to `CCCOC1=Nc2c(ncn2-c2ccccc2)C2=N[C@H](Cc3ccccc3)CN12`, for which the Ki in assay [1] worked out at 3.2 µM; in assay [2], 72 µM. Besides, the Selectivity ratio in assay [3] came out at 22.
In the case of `CCCOC1=Nc2c(cnn2-c2ccccc2)C2=N[C@H](C)[C@@H](c3ccccc3)N12`, the inhibitory constant (Ki) came out at 7.4 µM in assay [1] and 11 µM in assay [2]. In addition, the Selectivity ratio in assay [3] was found to be 1.5.
As to `CCCOC1=Nc2c(cnn2-c2ccccc2)C2=N[C@@H](Cc3ccccc3)CN12`, the inhibition constant (Ki) in assay [1] came out at 9.4 µM; in assay [2], 3.3 µM. For the same molecule, the Selectivity ratio in assay [3] stood at 0.35.
As for `CCCOc1nc(N[C@H](CO)Cc2ccccc2)c2cnn(-c3ccccc3)c2n1` (stereo in doubt; 10b) [listing 1 of 2 here], the values for the inhibition constant (Ki) in assay [1] and in assay [2] were 0.35 µM and 0.37 µM, respectively.
Turning to `CCCOc1nc(N[C@H](CO)Cc2ccccc2)c2cnn(-c3ccccc3)c2n1` (stereo in doubt; 10a) [listing 1 of 2 here], in assay [3], the Selectivity ratio stood at 2.6.
As to `COc1nc2c(cnn2-c2ccccc2)c(=O)n1C`, the IC50 in assay [4] is 4.8 µM.
As to `CCCOc1nc(N[C@H](CO)Cc2ccccc2)c2cnn(-c3ccccc3)c2n1` (stereo in doubt; 10b) [listing 2 of 2 here], the Selectivity ratio in assay [3] was 1.
For `CCCOC1=Nc2c(ncn2-c2ccccc2)C2=N[C@@H](Cc3ccccc3)CN12`, the Ki in assay [2] came to 1.6 µM. Moreover, in assay [3], the Selectivity ratio was 0.18.
In assay [4], `CCCn1c(=O)n(C)c(=O)c2cnn(-c3ccccc3)c21` had an IC50 of 35 µM.
For the molecule `CCCOc1nc(N[C@H](C)[C@@H](O)c2ccccc2)c2cnn(-c3ccccc3)c2n1`, the inhibition constant (Ki) in assay [1] stood at 1 µM; in assay [2] it was 0.31 µM. For the same molecule, the Selectivity ratio in assay [3] was found to be 0.31.
In the case of `CCCOc1nc(N[C@@H](CO)Cc2ccccc2)c2ncn(-c3ccccc3)c2n1`, the figures for the Ki in assay [1] and in assay [2] were 0.44 µM and 30 µM, respectively. For the same molecule, the Selectivity ratio in assay [3] was found to be 68.
The corresponding values for `CCCOC1=Nc2c(cnn2-c2ccccc2)C2=N[C@H](Cc3ccccc3)CN12` are 0.62 µM, above 100 µM and above 100.
Take `CCCOc1nc(N[C@H](CO)Cc2ccccc2)c2ncn(-c3ccccc3)c2n1`: the Ki in assay [1] was determined as 0.096 µM; in assay [2], 5.6 µM. Further, the Selectivity ratio in assay [3] is 58.
`Cn1c(=O)c2cnn(-c3ccccc3)c2n(C)c1=O`: the IC50 in assay [4] turned out to be 33 µM.
With `CCCOc1nc(N[C@H](CO)Cc2ccccc2)c2cnn(-c3ccccc3)c2n1` (stereo in doubt; 10a) [listing 2 of 2 here], the Ki worked out at 1.6 µM in assay [1] and 4.2 µM in assay [2].
For the molecule `CCCOc1nc(N[C@@H](C)[C@H](O)c2ccccc2)c2cnn(-c3ccccc3)c2n1`, the inhibition constant Ki in assay [1] is 6.3 µM; in assay [2], 1.4 µM. Moreover, in assay [3], the Selectivity ratio is 0.22.
